Bioassay records (PubChem BioAssay)
A selection: hits, their analogues and other compounds. The true share with any hit is near 2.5%.
zfTRPN1 agonist: activates the zebrafish TRPN1 channel | HEK293 zebrafish TRPN1-YFP, Fluo-8 calcium fluorescence; 100% = response to 87 µM carbachol | activation, % at 3 µM | 0.18% of 220,000 active;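 active means activation above its plate's cutoff, the mean activation of test wells on that plate plus 3 SD, cut at about 19% in these data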
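Material: zebrafish TRPN1-YFP in HEK293 cells. Doses: one dose of 3 µM, 0.3% DMSO. Incubation: dye 1 h 37 °C plus 30 min RT. Measured by: intracellular calcium fluorescence with Fluo-8.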
OX1R antag-1: antagonists of human orexin 1 receptor | O43613 | CHO/OX1R cells, Fluo-8 calcium fluorescence, orexin A | inhibition, % at 5 µM | 0.43% of 330,000 active | AID 434989;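 active means inhibition above its plate's threshold, mean inhibition of all tested compounds on the plate plus 3 SD, cut at about 37% in these data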
TRPML3 agonist: human mucolipin-3 channel agonism; activation, % at 3 µM; 0.29% of 220,000 active; Q8TDD5; HEK293 TRPML3-YFP, Fluo-8 calcium fluorescence; 100% = the carbachol control signal;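 active means activation above its plate's cutoff, the mean activation of the plate's test wells plus 3 SD, cut at about 12% in these data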
Target sequence (Q8TDD5 whole entry, looked up): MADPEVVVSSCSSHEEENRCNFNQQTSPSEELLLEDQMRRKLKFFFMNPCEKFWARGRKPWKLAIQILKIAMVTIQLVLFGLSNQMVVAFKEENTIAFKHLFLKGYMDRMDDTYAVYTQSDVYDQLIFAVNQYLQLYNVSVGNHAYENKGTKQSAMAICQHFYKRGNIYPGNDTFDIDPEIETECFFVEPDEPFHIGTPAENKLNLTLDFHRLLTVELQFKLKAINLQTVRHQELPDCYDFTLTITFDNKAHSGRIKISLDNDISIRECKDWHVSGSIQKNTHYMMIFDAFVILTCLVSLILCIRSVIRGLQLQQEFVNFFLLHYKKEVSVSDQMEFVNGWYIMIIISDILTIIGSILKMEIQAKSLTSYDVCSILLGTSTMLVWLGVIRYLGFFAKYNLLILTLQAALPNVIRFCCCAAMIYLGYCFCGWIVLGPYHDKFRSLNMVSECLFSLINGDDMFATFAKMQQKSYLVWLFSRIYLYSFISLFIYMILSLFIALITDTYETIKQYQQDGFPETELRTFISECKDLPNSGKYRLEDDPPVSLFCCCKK
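Test system: TRPML3-YFP stable HEK293 cells. Doses: single point at 3 µM. Incubation: dye loading 1 h 37 °C then 30 min ambient, 125 s read. Signal: Fluo-8 calcium dye fluorescence, ex 470-495, em 515-575 nm. Measure: percent activation from peak-to-basal fluorescence ratio, scaled between DMSO and carbachol.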
CHO parental Ca: counter-screen for OX1R antagonists: effect in parental CHO cells | inhibition, % at 5.6 µM | parental CHO-K1, ATP-induced calcium, Fluo-8 fluorescence | 0.63% of 330,000 active;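 active means inhibition above that plate's mean sample inhibition plus 3 SD, cut at about 26% in these data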
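Test system: untransfected parental CHO cell line. Compound: one dose, 5.6 µM nominal. Detection: intracellular calcium via Fluo-8 no-wash fluorescent dye. Measure: % inhibition. Benchmarks: ATP-challenged DMSO wells low, unchallenged DMSO wells high.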
OX1R antag-2: OX1R (human) antagonism; O43613; OX1R-expressing cells, FRET antagonist read-out; inhibition, % at 6.6 µM; 1.8% of 330,000 active; AID 485270; in the data active means inhibition mostly above about 38%, no sharp cut-off; inactive means mostly below about 40%
TRPN1 ag 2: activates zebrafish TRPN1, counter-screen for TRPML3 agonists. shares compounds with TRPML3 agonist. HEK293 zebrafish TRPN1-YFP, Fluo-8 calcium fluorescence; scaled: carbachol wells 100%, DMSO wells 0%. activation, % at 3 µM. 10% of 310 active. AID 1525;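 active means mean activation over replicates above a set limit taken from the earlier TRPN1 channel primary screen, cut at about 19% in these data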
TRPML3 confirm: confirmation of human TRPML3 channel agonists. shares compounds with TRPML3 agonist. HEK293 TRPML3-YFP, Fluo-8 calcium fluorescence; 100% set by carbachol, 0% by DMSO. activation, % at 3 µM. 80% of 310 active;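 active means activation above a set limit derived from the earlier primary screen, cut at about 12% in these data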
OX1R Ca confirm: OX1R (human) antagonism, confirmed | shares compounds with OX1R antag-1 | CHO/OX1R cells, orexin A calcium Fluo-8 fluorescence | inhibition, % at 5 µM | 38% of 1,100 active | AID 492963; in the data active means inhibition above about 29%
CHO Ca counter: signal in parental CHO cells, OX1R antagonist counter-screen; parental CHO-K1, ATP-induced calcium, Fluo-8 fluorescence; AID 492965; 9.3% of 1,100 active; shares compounds with OX1R antag-1; inhibition, % at 5.6 µM;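 active means inhibition above a per-plate limit, the mean inhibition of that plate's test compounds plus 3 SD, cut at about 25% in these data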
OX1R HTRF conf: confirmation of human orexin 1 receptor antagonists, HTRF format. shares compounds with OX1R antag-2. 49% of 1,800 active. OX1R-expressing cells, HTRF antagonist assay. AID 492964. inhibition, % at 6.6 µM; in the data active means inhibition above about 55%;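 further: CHO cells expressing OX1R stimulated with orexin A at about EC80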
CHO-K1 HTRF: counter-screen: parental CHO-K1 HTRF response | shares compounds with OX1R antag-2 | inhibition, % at 6.6 µM | parental CHO-K1 cells, HTRF counterscreen | 48% of 1,800 active; in the data active means inhibition above about 17%
Large screens that a line does not name were inactive (follow-up assays come after a bar, where shown).

O=c1[nH]c(=S)[nH]c(O)c1N=Nc1cc2c(cc1[N+](=O)[O-])OCO2	none
O=C(c1cc(Br)ccc1Cl)N1CCC2(CC1)OCCO2	OX1R antag-1 45 | OX1R Ca confirm inactive | CHO Ca counter inactive
COc1cccc(N=Nc2c(O)[nH]c(=S)[nH]c2=O)c1	OX1R antag-2 69
Cn1cc2c([N+](=O)[O-])cc([N+](=O)[O-])cc2n1	none (no result: OX1R antag-1, CHO parental Ca, OX1R antag-2)
Cn1c(O)c(/C=C/C=Nc2ccccc2)c(=O)n(C)c1=S	none | OX1R Ca confirm 33 | CHO Ca counter 36
COc1ccccc1C(=O)Nc1ccc2c(c1)CC1(C(=O)N(C)C(=O)N(C)C1=O)C1CCCN21 (stereo not drawn)	OX1R antag-2 67 (no result: zfTRPN1 agonist, TRPML3 agonist) | OX1R Ca confirm 43 | CHO Ca counter inactive | OX1R HTRF conf 90 | CHO-K1 HTRF 20
CC(C)(O)/C=C/C(=O)[C@](C)(O)C1[C@H](O)C[C@@]2(C)C3CC=C4C(C[C@H](O)[C@@H](O)C4(C)C)[C@]3(C)C(=O)C[C@]12C (stereo partly drawn)	none (no result: zfTRPN1 agonist, TRPML3 agonist)
O=C(c1cc2cc(Br)ccc2[nH]1)N1CCC2(CC1)OCCO2	none (no result: zfTRPN1 agonist, TRPML3 agonist)
Nc1c(Br)cc([N+](=O)[O-])cc1[N+](=O)[O-]	OX1R antag-2 36 (no result: zfTRPN1 agonist, TRPML3 agonist)
COC(=O)C1=C(c2ccccc2OCc2ccccc2)C[C@@H]2CC[C@H]1N2C(=O)NCc1cccc(C(F)(F)F)c1	OX1R antag-1 61 (no result: zfTRPN1 agonist, TRPML3 agonist) | OX1R Ca confirm inactive | CHO Ca counter inactive
O=C1CC(c2ccccc2)CN1 (stereo not drawn)	none
O=c1[nH]c(=S)[nH]c(O)c1N=Nc1cc(S(=O)(=O)Nc2ccc(Cl)cc2)ccc1Cl	none (no result: zfTRPN1 agonist, TRPML3 agonist)
CC(C)(C)C(=O)OCC12CCC(O1)C1(C)C(=O)OCC21 (stereo not drawn)	none
O=c1[nH]c(=S)[nH]c(O)c1N=Nc1ccc(OC(F)F)cc1	OX1R antag-2 50
C=CCn1c(O)c(C(C)=NCC2CCCO2)c(=O)[nH]c1=O (stereo not drawn)	none
O=c1[nH]c(O)c(N=Nc2ccc3c(c2)OCCO3)c(=O)[nH]1	OX1R antag-2 64
CC(=O)C1C2c3ccccc3O[C@@]1(C)N=c1s/c(=C/c3ccoc3)c(=O)n12 (stereo partly drawn)	none
COc1ccccc1NC(=O)COC(=O)c1cn(C)c2ccccc12	OX1R antag-1 47, OX1R antag-2 54 (no result: zfTRPN1 agonist, TRPML3 agonist) | OX1R Ca confirm inactive | CHO Ca counter inactive | OX1R HTRF conf inactive | CHO-K1 HTRF inactive
COC(=O)C1=CCCN(C)C1	TRPML3 agonist 20 | TRPN1 ag 2 inactive | TRPML3 confirm 46
O=c1[nH]c(O)c(N=Nc2ccc(S(=O)(=O)N3CCOCC3)cc2)c(=O)[nH]1	none
N=C(N)c1c(O)n(C2CCCCC2)c(=O)n(C2CCCCC2)c1=O	CHO parental Ca 61
O=C(NC1CCCCC1)[C@@H]1CC=C[C@@H]2CCN(Cc3ccccc3)C(=O)[C@@H]21	OX1R antag-2 75 (no result: zfTRPN1 agonist, TRPML3 agonist) | OX1R Ca confirm 47 | CHO Ca counter inactive | OX1R HTRF conf 74 | CHO-K1 HTRF inactive
O=c1[nH]c(=S)[nH]c(O)c1N=Nc1ccc2c(c1)OCO2	OX1R antag-2 75
Cc1cc(C)cc(NC2=NCCCS2)c1	none
O=[N+]([O-])c1cccc2c([As](=O)(O)O)cccc12	none
